Only some compounds are listed: those with a hit (about 0.4% of all), similar ones and a draw of the others.
ERp5 block: inhibitors of ERp5-driven insulin aggregation, primary screen, biochemical, turbidity, absorbance 650 nm, single point; Protein disulfide-isomerase A6 (Homo sapiens), Q15084; 90 min; inhibition, % at 9.99 µM; actives 0.05% (n = 350,000); AID 651711, 2012;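 active = mean replicate inhibition above about 25%, with every replicate also reaching it, limit read from the data, passing the limit was not always enough; inconclusive = only one of those two criteria met; inactive = neither criterion met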
Target sequence (Q15084 whole entry, looked up): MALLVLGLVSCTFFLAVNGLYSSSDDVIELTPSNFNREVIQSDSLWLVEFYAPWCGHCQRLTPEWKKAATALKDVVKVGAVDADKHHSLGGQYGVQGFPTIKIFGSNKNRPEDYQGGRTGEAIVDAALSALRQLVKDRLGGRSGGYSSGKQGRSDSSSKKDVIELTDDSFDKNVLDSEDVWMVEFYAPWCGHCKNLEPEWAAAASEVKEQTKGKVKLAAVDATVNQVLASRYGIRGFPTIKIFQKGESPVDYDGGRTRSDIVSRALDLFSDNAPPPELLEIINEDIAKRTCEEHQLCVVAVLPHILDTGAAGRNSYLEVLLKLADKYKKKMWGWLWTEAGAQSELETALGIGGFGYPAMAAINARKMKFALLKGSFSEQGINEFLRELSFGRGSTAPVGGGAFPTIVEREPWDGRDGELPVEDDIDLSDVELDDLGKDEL
PDI turbidity: inhibitors of human PDI, primary screen, biochemical, turbidity, single point, plate reader; actives 0.052% (n = 350,000); AID 588391, 2011; Protein disulfide-isomerase (Homo sapiens), P07237; inhibition, % at 10 µM; PDI insulin aggregation turbidity, A650, 90 min;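 active = mean inhibition across replicates of 30% or more, whatever share of single replicates reach that level; inconclusive = mean inhibition below 30% while every single replicate reaches 30%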
Tb MetRS inh: T. brucei MetRS inhibitors, primary screen, biochemical, luminescence; actives 0.4% (n = 360,000); methionyl-tRNA synthetase (Trypanosoma brucei brucei); purified T. brucei MetRS, ATP depletion, Kinase-Glo luminescence; inhibition, % at 11.9 µM;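 active = inhibition above a per-plate cutoff of the control wells' mean inhibition plus 3 SD, cut at about 5.5% in these data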
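assay system = parasite MetRS enzyme | timing = 15 min preincubation, 2 h reaction, all 25 °C | evaluation = percent inhibition relative to median high and low control wells | medium = HEPES buffer containing pyrophosphatase, BSA, spermine, DTT | compound = single dose, 11.9 µM final nominal, 0.9% final DMSO | detection = Kinase-Glo luminescence, ATP depletion format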
Tb MetRS conf: T. brucei MetRS inhibitors, confirmation, biochemical, luminescence; shares compounds with Tb MetRS inh; T. brucei MetRS enzyme, luminescence (ATP depletion); inhibition, % at 11.9 µM; actives 93% (n = 1,400); in the data active = inhibition above about 7%
Jurkat cytotox: Jurkat T cell cytotoxicity, cytotoxicity control for T. brucei MetRS inhibitor project, luminescence, high throughput; shares compounds with Tb MetRS inh; AID 624413, 2012; inhibition, % at 8.3 µM; actives 12% (n = 1,400); Jurkat cells viability, ATP luminescence; in the data active = inhibition above about 15%
Tb MetRS inh FP: T. brucei MetRS inhibitors, orthogonal assay for T. brucei MetRS inhibitor project, biochemical, fluorescence polarization; purified T. brucei MetRS; shares compounds with Tb MetRS inh; actives 44% (n = 1,400); inhibition, % at 11.9 µM; AID 651607, 2012; in the data active = inhibition above about 17%
Each line names hits and unclear results; the compound was inactive in the other large screens (follow-up assays come after a bar, where shown).

Cc1noc(C)c1NC(=O)N(C)C[C@@H]1Oc2c(NC(=O)C3CCCCC3)cccc2C(=O)N([C@@H](C)CO)C[C@@H]1C	none (no result: PDI turbidity, Tb MetRS inh)
Cc1ccc(NC(=O)c2ccc(-n3cncn3)c([N+](=O)[O-])c2)cc1	Tb MetRS inh 27 (no result: ERp5 block) | Tb MetRS conf 46 | Jurkat cytotox inactive | Tb MetRS inh FP inactive
Cc1noc(C)c1NC(=O)Nc1ccc2c(c1)CC(=O)N([C@@H](C)CO)C[C@@H](C)[C@H](CN(C)S(=O)(=O)c1c(C)noc1C)O2	none (no result: PDI turbidity, Tb MetRS inh)
CCOc1ccc(CSCCNC(=S)Nc2ccccc2)cc1	Tb MetRS inh 14 (no result: ERp5 block) | Tb MetRS conf 25 | Jurkat cytotox 16 | Tb MetRS inh FP inactive
CCC(=O)Nc1ccc2c(c1)OC[C@@H](C)N(Cc1ccccn1)C[C@@H](C)[C@@H](OC)CN(C)C2=O	none (no result: PDI turbidity, Tb MetRS inh)
O=C(Cc1ccccn1)N[C@@H]1CC[C@@H](CCn2cc(-c3ccc(F)cc3)nn2)O[C@H]1CO	none (no result: PDI turbidity, Tb MetRS inh)
O=C(CSc1ncc(-c2ccccc2)[nH]1)Nc1ccccc1	none
C[C@H]1CN([C@@H](C)CO)C(=O)c2cc(C#CC3CCCCC3)cnc2O[C@H]1CN(C)Cc1cccnc1	none (no result: PDI turbidity, Tb MetRS inh)
COc1ccc2c3c([nH]c2c1)[C@@H](CO)N(Cc1ccccc1)CC31CN(C(C)=O)C1	none (no result: PDI turbidity, Tb MetRS inh)
O=[N+]([O-])c1ccc(N2CCN(Cc3ccc4c(c3)OCO4)CC2)nc1	none
COc1cccc(C(=O)Nc2ccc3c(c2)OC[C@H](C)N(C(=O)C2CCCC2)C[C@H](C)[C@@H](OC)CN(C)C3=O)c1	none (no result: PDI turbidity, Tb MetRS inh)
Cc1cccc(OCCCSc2nc3ccccc3[nH]2)c1	none (no result: ERp5 block)
O=C(C[C@@H]1CC[C@H]2[C@@H](COC[C@H](O)CN2C(=O)c2ccc(F)cc2)O1)Nc1ccc(-c2ccccc2)cc1	none (no result: PDI turbidity, Tb MetRS inh)
O=C(C(=O)N1CCN(Cc2ccc3c(c2)OCO3)CC1)c1c[nH]c2ccccc12	Tb MetRS inh 9.6 | Tb MetRS conf 25 | Jurkat cytotox inactive | Tb MetRS inh FP inactive
O=C(c1ccccc1F)N1CC(=O)N2[C@H](CO)[C@@H](c3ccc(C#Cc4ccc(F)cc4)cc3)[C@H]2C1	none (no result: PDI turbidity, Tb MetRS inh)
Cc1ccc(OCc2nc(C#N)c(NCCCn3ccnc3)o2)cc1	none (no result: ERp5 block)
C/C=C/c1cnc2c(c1)C(=O)N([C@@H](C)CO)C[C@H](C)[C@@H](CN(C)Cc1cncnc1)O2	none (no result: PDI turbidity, Tb MetRS inh)
Clc1cccc(-c2nnc(SCc3nc4ccccc4[nH]3)n2Cc2ccco2)c1	none (no result: ERp5 block)
O=C(NCc1cccs1)c1cccc(Nc2nc3ccc(Br)cc3[nH]2)c1	Tb MetRS inh 5.7 | Tb MetRS conf 25 | Jurkat cytotox inactive | Tb MetRS inh FP 22
NC(Cc1ccc(C(F)(F)F)cc1)c1csc(NC(=O)Nc2ccccc2Cl)n1 (configuration not stated)	none
C[C@H]1CN([C@@H](C)CO)C(=O)c2cc(-c3ccccc3F)cnc2O[C@H]1CN(C)C(=O)c1cnccn1	none (no result: PDI turbidity, Tb MetRS inh)
O=C(Nc1ccccc1F)N[C@@H]1CC[C@@H](CCNS(=O)(=O)c2ccc(F)cc2)O[C@@H]1CO	none (no result: PDI turbidity, Tb MetRS inh)
COc1ccc(OCC(O)Cn2cnc(-c3ccc(Br)cc3)c2)cc1 (configuration not stated)	Tb MetRS inh 14 (no result: ERp5 block) | Tb MetRS conf 22 | Jurkat cytotox inactive | Tb MetRS inh FP inactive
O=C(CCc1nc2ccccc2[nH]1)Nc1ccc2c(c1)OCO2	none (no result: ERp5 block)
CC(=O)Nc1ccc(NC(=O)CCOc2ccccc2C)cc1	none
CCCCN(C)Cc1c(C)[nH]c2ccccc2c1=O	none
O=C(CNC(=O)c1ccc(Cl)cc1Cl)Nc1ccc(F)cc1	Tb MetRS inh 10.3 | Tb MetRS conf 26.7 | Jurkat cytotox inactive | Tb MetRS inh FP inactive
O=C(NNC(=O)c1cc(-c2ccncc2)nc2ccccc12)Nc1ccc(F)cc1	Tb MetRS inh 20 | Tb MetRS conf 39 | Jurkat cytotox inactive | Tb MetRS inh FP 19
Cc1ccccc1NC(=O)N(CCc1nc2ccccc2[nH]1)Cc1ccccc1	Tb MetRS inh 7.0 (no result: ERp5 block) | Tb MetRS conf 14 | Jurkat cytotox inactive | Tb MetRS inh FP inactive
Cc1ccccc1OCCSCc1nc2ccccc2[nH]1	Tb MetRS inh 6.2 | Tb MetRS conf 17 | Jurkat cytotox inactive | Tb MetRS inh FP inactive
COc1ccc(NC(=O)CC2C(=O)N(c3ccc(OC)cc3)C(=S)N2NC(=O)c2cccc(F)c2)cc1 (configuration not stated)	none (no result: ERp5 block)
C/C(=N\Nc1nc2ccccc2[nH]1)c1ccc2c(c1)OCCO2	none
CC=Cc1ccc2n(c1=O)C[C@H]1[C@H](CO)[C@@H](C(=O)N3CCCCC3)[C@@H]2N1C(=O)C1CCC1 (mixture of isomers)	none (no result: PDI turbidity, Tb MetRS inh)
O=c1c(Cc2ccc(Cl)cc2Cl)c(O)ccn1CCCN1CCOCC1	Tb MetRS inh 32.5 | Tb MetRS conf 51.4 | Jurkat cytotox inactive | Tb MetRS inh FP 20.1
Cc1cc(C)c(NC(=O)CNC(=O)c2ccc(-n3cncn3)c([N+](=O)[O-])c2)c(C)c1	Tb MetRS inh 8.0 | Tb MetRS conf 35 | Jurkat cytotox inactive | Tb MetRS inh FP inactive
O=C(C[C@H]1C(=O)N(c2ccccc2)C[C@@H]1Cc1ccccc1)Nc1ccc(Br)cc1	Tb MetRS inh 7.6 | Tb MetRS conf 18 | Jurkat cytotox inactive | Tb MetRS inh FP inactive
CC(=O)c1cccc(NC(=O)CSc2nnc(C(C)N(C)C)n2Cc2ccccc2)c1 (configuration not stated)	Tb MetRS inh 5.6 | Tb MetRS conf inactive | Jurkat cytotox inactive | Tb MetRS inh FP inactive
NNc1nc(Nc2ccccc2)nc(Nc2ccccc2)n1	none
COCCNC(=O)CS(=O)Cc1nc(-c2ccccc2C)oc1C (configuration not stated)	Tb MetRS inh 59.2 (no result: PDI turbidity) | Tb MetRS conf inactive | Jurkat cytotox inactive | Tb MetRS inh FP inactive
COc1ccc(NC(=O)C[C@H]2C(=O)N(c3ccc(Br)cc3)C[C@@H]2CSC)cc1	none
COc1ccc(S(=O)(=O)N[C@@H]2CC[C@H](CCn3cc(C(C)C)nn3)O[C@H]2CO)cc1	none (no result: PDI turbidity, Tb MetRS inh)
C[C@H]1CN([C@@H](C)CO)C(=O)CCCn2cc(nn2)CO[C@H]1CN(C)Cc1ccccc1C(F)(F)F	none (no result: PDI turbidity, Tb MetRS inh)
O=C(Nc1ccccc1F)N[C@@H]1CC[C@H](CCNS(=O)(=O)c2ccc(Cl)cc2)O[C@H]1CO	none (no result: PDI turbidity, Tb MetRS inh)
CC(C)(C)[S@](=O)N1Cc2cc(C(=O)N3CCCCC3)nc(-c3cccc(C4=CCCC4)c3)c2[C@@H]1CCO	none (no result: PDI turbidity, Tb MetRS inh)
COc1ccc(CNC(=O)CCC(=O)Nc2ccc(Cl)cc2)cc1	Tb MetRS inh 7.1 | Tb MetRS conf 17.0 | Jurkat cytotox inactive | Tb MetRS inh FP inactive
CN(CC(=O)Nc1ccc(F)cc1)C(=O)CSc1nc2ncc(Cl)cc2[nH]1	none
Clc1ccc(OCc2nnc(SCc3nc4ccccc4[nH]3)n2Cc2ccco2)cc1	Tb MetRS inh 10.9 (no result: ERp5 block) | Tb MetRS conf 84.0 | Jurkat cytotox 20.9 | Tb MetRS inh FP 66.3
Cc1[nH]c2ccccc2c1C(=O)C(=O)NCCc1ccc(S(N)(=O)=O)cc1	Tb MetRS inh 50 (no result: ERp5 block) | Tb MetRS conf 66 | Jurkat cytotox inactive | Tb MetRS inh FP 45

Screening results deposited in PubChem by several laboratories.
